In brackets after ≈: the same amount, converted by molar mass.
What was measured:
[1] = system: Mycobacterium tuberculosis; assay: Antimycobacterial activity against Mycobacterium bovis BCG in 7H9 medium; format: functional; details: variant bovis BCG
How it was run: (§1)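 M. bovis BCG MIC determined in liquid medium, comparing iron conditions: cells grown in 7H9/OADC (high iron) versus low-iron chelated Sauton's medium.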

[2] = system: Mycobacterium tuberculosis; assay: Ratio of MIC for Mycobacterium bovis BCG in 7H9 medium to MIC for Mycobacterium bovis BCG in low iron containing medium; format: functional, variant bovis BCG
[3] = system: Mycobacterium tuberculosis; assay: Antimycobacterial activity against Mycobacterium bovis BCG in low iron containing medium; format: functional; details: variant bovis BCG; how it was run: as §1

`O=C(O)c1ccc(-c2ccc([N+](=O)[O-])cc2)o1` was tested, and the MIC [1] was 240 µM (≈ 56 µg/mL), the Ratio [2] was 3 and the MIC [3] was 80 µM (≈ 18.7 µg/mL).
